{"data": "Assay results collected from several papers", "cell line": "MDA-MB-231", "read-out": "cell growth or viability", "note": "Each line is one published result; the experiments were not run side by side."}
{"Compound": "CO[C@]1([C@@H]2CSC(=O)N2Cc2ccccc2)C[C@H]2C[C@@H](CC[C@H](C)/C=C\\C=C\\CC/C(C)=C\\C(=O)O2)O1", "method": "MTT", "time": "72 h", "IC50": "6.82 µM"}
{"Compound": "Nc1cc(Cl)c(Cl)cc1N", "time": "72 h", "IC50": "150 µM"}
{"Compound": "C/C1=C/C(=O)O[C@@H]2C[C@@H](CC[C@H](C)/C=C\\C=C\\CC1)O[C@@](O)([C@@H]1CSC(=O)N1CO)C2", "method": "MTT", "time": "72 h", "IC50": "2.99 µM"}
{"Compound": "Cc1coc2c1c(=O)oc1c3ccccc3ccc21", "method": "SRB", "time": "72 h", "IC50": "10.3 µg/mL"}
{"Compound": "CO[C@]1([C@@H]2CSC(=O)N2C(=O)c2ccccc2)C[C@H]2C[C@@H](CC[C@H](C)/C=C\\C=C\\CC/C(C)=C\\C(=O)O2)O1", "method": "MTT", "time": "72 h", "IC50": "4.48 µM"}
{"Compound": "N.N.[Cl][Pt][Cl]", "time": "48 h", "IC50": "27.5 µM"}
{"Compound": "Nc1cc(I)c(I)cc1N", "time": "72 h", "IC50": "65 µM"}
{"Compound": "CO[C@]1([C@@H]2CSC(=O)N2C)C[C@H]2C[C@@H](CC[C@H](C)/C=C\\C=C\\CC/C(C)=C\\C(=O)O2)O1", "method": "MTT", "time": "72 h", "IC50": "19.9 µM"}
{"Compound": "N[C@@H](Cc1ccc(N(CCCl)CCCl)cc1)C(=O)O", "method": "CCK-8", "time": "48 h", "IC50": "> 50 µM"}
{"Compound": "N.N.[Cl][Pt][Cl]", "method": "SRB", "IC50": "12.2 µM"}
{"Compound": "COc1c(O)cc2oc3cc(O)c(CC=C(C)C)c(O)c3c(=O)c2c1CC=C(C)C", "time": "48 h", "IC50": "20.7 µM"}
{"Compound": "CCC1(c2ccc(N)cc2)CCC(=O)NC1=O (stereo not shown)", "method": "CCK-8", "time": "48 h", "IC50": "> 50 µM"}
{"Compound": "O=C1[O][Pt]2([NH][C@@H]3CCCC[C@H]3[NH]2)[O]C1=O", "method": "MTT", "time": "96 h", "IC50": "2.6 µM"}
